According to ChEMBL document CHEMBL2040779, “Multidentate (18)F-polypegylated styrylpyridines as imaging agents for Aβ plaques in cerebral amyloid angiopathy (CAA)” (J Med Chem, 2011):
Active and inactive are the calls of the source. The rule behind the calls is not given here.

Experiments:
Blood [1] = test: Biodistribution in ICR mouse blood at 925 KBq, iv after 2 mins by gamma counting; assay type: ADME, organism-based; details: in vivo
Summary of the method: (§1)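 The ¹⁸F tracer was given iv to normal ICR mice (n = 6 per time point). Animals were killed by cardiac excision under isoflurane at 2 or 30 min. Organs were removed, weighed and γ-counted. %dose/g was calculated against counts of a 100-fold diluted aliquot of the injectate (1% of initial dose), counted at the same time.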

Muscle tissue [2] = test: Biodistribution in ICR mouse muscle at 925 KBq, iv after 2 mins by gamma counting; assay type: ADME, organism-based; details: in vivo; summary of the method: as §1
Kidney [3] = test: Biodistribution in ICR mouse kidney at 925 KBq, iv after 2 mins by gamma counting; assay type: ADME, organism-based; details: in vivo; summary of the method: as §1
Liver [4] = test: Biodistribution in ICR mouse liver at 925 KBq, iv after 2 mins by gamma counting; assay type: ADME, organism-based; details: in vivo; summary of the method: as §1
Brain [5] = test: Biodistribution in ICR mouse brain at 925 KBq, iv after 2 mins by gamma counting; assay type: ADME, organism-based; details: in vivo; summary of the method: as §1
Bone [6] = test: Biodistribution in ICR mouse bone at 925 KBq, iv after 2 mins by gamma counting; assay type: ADME, organism-based, Bone element; details: in vivo; summary of the method: as §1
Blood [7] = test: Biodistribution in ICR mouse blood at 925 KBq, iv after 30 mins by gamma counting; assay type: ADME, organism-based; details: in vivo, 0.5 h; summary of the method: as §1
Muscle tissue [8] = test: Biodistribution in ICR mouse muscle at 925 KBq, iv after 30 mins by gamma counting; assay type: ADME, organism-based; details: in vivo, 0.5 h; summary of the method: as §1
Kidney [9] = test: Biodistribution in ICR mouse kidney at 925 KBq, iv after 30 mins by gamma counting; assay type: ADME, organism-based; details: in vivo, 0.5 h; summary of the method: as §1
Liver [10] = test: Biodistribution in ICR mouse liver at 925 KBq, iv after 30 mins by gamma counting; assay type: ADME, organism-based; details: in vivo, 0.5 h; summary of the method: as §1
Brain [11] = test: Biodistribution in ICR mouse brain at 925 KBq, iv after 30 mins by gamma counting; assay type: ADME, organism-based; details: in vivo, 0.5 h; summary of the method: as §1
Bone [12] = test: Biodistribution in ICR mouse bone at 925 KBq, iv after 30 mins by gamma counting; assay type: ADME, organism-based, Bone element; details: in vivo, 0.5 h; summary of the method: as §1
[13] = target: T1, Amyloid-beta precursor protein (Homo sapiens, UniProt P05067); test: Displacement of [18F]-amyvid from amyloid-beta aggregates in alzheimer's disease patient brain homogenates after 1 hr; assay type: tissue-based
Summary of the method: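 Competition binding in post-mortem AD brain tissue homogenates against [¹⁸F]5 bound to Aβ aggregates. Results are expressed as inhibition constants (Ki, nM).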

[14] = target: T1, Amyloid-beta precursor protein; test: Binding affinity to amyloid-beta plaque in cerebral blood vessels of alzheimer's disease patient cerebral amyloid angiopathy region of brain after 1 hr; assay type: tissue-based; details: tested as the 18F-labelled form
Summary of the method: (§2)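 Post-mortem occipital sections (20 μm) from frozen brains of confirmed CAA, AD and control subjects. The ¹⁸F-labelled tracer was applied in 40% ethanol for 1 h. Sections were washed twice for 2 min in saturated Li₂CO₃/40% ethanol, once for 2 min in 40% ethanol, then rinsed 30 s in water. Dried sections were exposed to film for 12−18 h and the images digitized.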

[15] = target: T1, Amyloid-beta precursor protein; test: Binding affinity to amyloid-beta plaque in parenchymal region of alzheimer's disease patient brain after 1 hr; details: tested as the 18F-labelled form; summary of the method: as §2
[16] = target: T1, Amyloid-beta precursor protein; test: Binding affinity to amyloid-beta plaque in cerebral blood vessels of normal human cerebral amyloid angiopathy region of brain after 1 hr; assay type: tissue-based; details: tested as the 18F-labelled form; summary of the method: as §2
[17] = target: T1, Amyloid-beta precursor protein; test: Binding affinity to amyloid-beta plaque in parenchymal region of normal human brain after 1 hr; assay type: tissue-based; details: tested as the 18F-labelled form; summary of the method: as §2
[18] = target: T1, Amyloid-beta precursor protein; test: Binding affinity to amyloid-beta plaque in cerebral blood vessels of alzheimer's disease patient cerebral amyloid angiopathy region of brain after 1 hr by autoradiography; assay type: tissue-based; details: tested as the 18F-labelled form; summary of the method: as §2
[19] = target: T1, Amyloid-beta precursor protein; test: Binding affinity to amyloid-beta plaque in cerebral blood vessels of alzheimer's disease patient cerebral amyloid angiopathy region of brain after 1 hr by thioflavin S staining; assay type: tissue-based; details: tested as the 18F-labelled form
Summary of the method: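 Adjacent brain sections were fixed 1 h in 10% neutral buffered formalin. Staining was with 0.025% thioflavin S in 40% ethanol for 3−5 min, then differentiation in 50% ethanol. Sections were viewed by fluorescence microscopy.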

T1 sequence (P05067 whole entry): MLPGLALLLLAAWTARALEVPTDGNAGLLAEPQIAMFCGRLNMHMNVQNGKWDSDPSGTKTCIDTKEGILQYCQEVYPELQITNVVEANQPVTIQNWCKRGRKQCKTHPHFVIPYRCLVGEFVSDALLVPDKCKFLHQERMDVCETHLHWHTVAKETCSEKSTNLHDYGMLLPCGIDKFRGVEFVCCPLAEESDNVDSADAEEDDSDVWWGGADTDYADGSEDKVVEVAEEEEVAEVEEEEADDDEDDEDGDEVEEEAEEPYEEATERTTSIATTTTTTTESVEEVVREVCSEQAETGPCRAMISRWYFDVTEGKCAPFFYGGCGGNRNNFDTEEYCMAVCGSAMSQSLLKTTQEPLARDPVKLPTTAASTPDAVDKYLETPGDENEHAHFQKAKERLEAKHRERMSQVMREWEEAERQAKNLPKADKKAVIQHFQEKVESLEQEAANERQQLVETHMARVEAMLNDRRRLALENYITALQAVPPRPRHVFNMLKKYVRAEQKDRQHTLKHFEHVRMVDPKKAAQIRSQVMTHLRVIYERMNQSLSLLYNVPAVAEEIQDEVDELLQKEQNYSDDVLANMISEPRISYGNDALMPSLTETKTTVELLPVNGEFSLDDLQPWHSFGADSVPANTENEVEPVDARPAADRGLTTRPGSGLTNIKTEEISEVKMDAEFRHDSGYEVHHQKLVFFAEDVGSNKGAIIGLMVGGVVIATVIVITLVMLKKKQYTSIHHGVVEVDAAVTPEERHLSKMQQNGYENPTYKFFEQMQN

Drug uptake (Blood [1]) | Drug uptake (Muscle tissue [2]) | Drug uptake (Kidney [3]) | Drug uptake (Liver [4]) | Drug uptake (Brain [5]) | Drug uptake (Bone [6]) | Drug uptake (Blood [7]) | Drug uptake (Muscle tissue [8]) | Drug uptake (Kidney [9]) | Drug uptake (Liver [10]) | Drug uptake (Brain [11]) | Drug uptake (Bone [12]) | Ki [13] | Compound | also measured
2.55 % ID/g | 1.3 % ID/g | 14.9 % ID/g | 33.5 % ID/g | 0.4 % ID/g | 1.64 % ID/g | 1.32 % ID/g | 1.62 % ID/g | 13.4 % ID/g | 20 % ID/g | 0.34 % ID/g | 1.8 % ID/g | – | CNc1ccc(/C=C/c2ccc(OCCOCCOCCOCCOCCOCC(COCCOCCOCCOCCOCCOc3ccc(/C=C/c4ccc(NC)cc4)cn3)OCC[18F])nc2)cc1 | –
– | – | – | – | – | – | – | – | – | – | – | – | 2.22 nM | CNc1ccc(/C=C/c2ccc(OCCOCCOCC[18F])cc2)cc1 [FLORBETABEN F18] | –
– | – | – | – | – | – | – | – | – | – | – | – | 3.24 nM | CNc1ccc(/C=C/c2ccc(OCCOCCOCCOCCOCC(COCCOCCOCCOCCOc3ccc(/C=C/c4ccc(NC)cc4)cn3)OCCF)nc2)cc1 | Activity [14]: Active; Activity [15]: Active; Activity [16]: inactive; Activity [17]: inactive; Activity [18]: Active; Activity [19]: Active
– | – | – | – | – | – | – | – | – | – | – | – | 0.74 nM | CNc1ccc(-c2nc3ccc(O)cc3s2)cc1[18F] [FLUTEMETAMOL F 18] | –
4.77 % ID/g | 0.82 % ID/g | 8.13 % ID/g | 21.2 % ID/g | 0.4 % ID/g | 1.3 % ID/g | 1.54 % ID/g | 1.21 % ID/g | 9.36 % ID/g | 21.4 % ID/g | 0.4 % ID/g | 2.34 % ID/g | – | CNc1ccc(/C=C/c2ccc(OCCOCCOCCOCCOCC(COCCOCCOCCOCCOc3ccc(/C=C/c4ccc(NC)cc4)cn3)OCC[18F])nc2)cc1 | –
– | – | – | – | – | – | – | – | – | – | – | – | 3.86 nM | CNc1ccc(/C=C/c2ccc(OCCOCCOCCOCCOCCOCCOCC(COCCOCCOCCOCCOCCOCCOc3ccc(/C=C/c4ccc(NC)cc4)cn3)OCCF)nc2)cc1 | –
– | – | – | – | – | – | – | – | – | – | – | – | 468 nM | CNc1ccc(/C=C/c2ccc(OCCOCCOCCOCCn3cc(COCC(COCCOCCOCCF)(COCc4cn(CCOCCOCCOCCOc5ccc(/C=C/c6ccc(NC)cc6)cn5)nn4)COCc4cn(CCOCCOCCOCCOc5ccc(/C=C/c6ccc(NC)cc6)cn5)nn4)nn3)nc2)cc1 | –
– | – | – | – | – | – | – | – | – | – | – | – | 71.2 nM | CNc1ccc(/C=C/c2ccc(OCCOCCOCCOCCNC(=O)CN(CC(=O)NCCOCCOCCOCCOc3ccc(/C=C/c4ccc(NC)cc4)cn3)C(=O)COCCOCCOCCF)nc2)cc1 | –
– | – | – | – | – | – | – | – | – | – | – | – | – | CNc1ccc(/C=C/c2ccc(OCCOCCOCCF)nc2)cc1 | Activity [14]: Active; Activity [15]: Active; Activity [16]: inactive; Activity [17]: inactive
3.12 % ID/g | 0.65 % ID/g | 13.7 % ID/g | 30.2 % ID/g | 0.29 % ID/g | 1.06 % ID/g | 1.4 % ID/g | 1.29 % ID/g | 11.7 % ID/g | 16 % ID/g | 0.38 % ID/g | 1.36 % ID/g | – | CNc1ccc(/C=C/c2ccc(OCCOCCOCCOCCOCCOCCOCC(COCCOCCOCCOCCOCCOCCOc3ccc(/C=C/c4ccc(NC)cc4)cn3)OCC[18F])nc2)cc1 | –
3.14 % ID/g | 1.06 % ID/g | 10.9 % ID/g | 21.5 % ID/g | 7.77 % ID/g | 1.43 % ID/g | 2.8 % ID/g | 1.78 % ID/g | 6.31 % ID/g | 12.9 % ID/g | 1.59 % ID/g | 1.22 % ID/g | – | CNc1ccc(/C=C/c2ccc(OCCOCCOCC[18F])nc2)cc1 [FLORBETAPIR F 18] | –
– | – | – | – | – | – | – | – | – | – | – | – | 7.71 nM | CNc1ccc(/C=C/c2ccc(OCCOCCOCCOCCOCCOCC(COCCOCCOCCOCCOCCOc3ccc(/C=C/c4ccc(NC)cc4)cn3)OCCF)nc2)cc1 | –
– | – | – | – | – | – | – | – | – | – | – | – | > 1000 nM | CN(C(=O)OC(C)(C)C)c1ccc(/C=C/c2ccc(OCCOCCOCCOCCOCC(COCCOCCOCCOCCOc3ccc(/C=C/c4ccc(N(C)C(=O)OC(C)(C)C)cc4)cn3)OCCF)nc2)cc1 | –
